One data set concerns Liver microsome. Put plainly: Intrinsic clearance in rat liver microsomes at 1 uM incubated for 3 mins prior to NADPH addition by LC-MS/MS analysis. The format is ADME. The settings on record: 0.05 h. On the technique in general: Liver microsomes are vesicles of endoplasmic reticulum, rich in cytochrome P450 enzymes.
Data set [1] can be described thus: Cytotoxicity against human PBMC assessed as cell viability by MTS assay. Format: cell-based. To be noted: read-out: TC50 (the source's name). (In general: Formazan colour is commonly taken as a measure of viable cells.)
In the next data set the test system is Mus musculus. Put plainly: Induction of WBC mobilization in Harlan C57BL/6 mouse at 5 to 20 mg/kg, sc after 6 to 8 hrs by LC/MS/MS analysis relative to control. Format: functional, organism-based. The essentials: (§1)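 Harlan mice were given a single subcutaneous dose at 5, 10 or 20 mg/kg. Blood was sampled at multiple time points over about 8 h, and each sample was used for both total circulating WBC count and plasma drug level. Counts and concentrations were plotted against time for each dose.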

The target of data set [2] is C-X-C chemokine receptor type 6 (Homo sapiens) (UniProt O00574). Kind of data set: Inhibition of CXCR6 (unknown origin) at 10 uM relative to control.
C-X-C chemokine receptor type 6 (Homo sapiens), sequence (O00574 whole entry, looked up): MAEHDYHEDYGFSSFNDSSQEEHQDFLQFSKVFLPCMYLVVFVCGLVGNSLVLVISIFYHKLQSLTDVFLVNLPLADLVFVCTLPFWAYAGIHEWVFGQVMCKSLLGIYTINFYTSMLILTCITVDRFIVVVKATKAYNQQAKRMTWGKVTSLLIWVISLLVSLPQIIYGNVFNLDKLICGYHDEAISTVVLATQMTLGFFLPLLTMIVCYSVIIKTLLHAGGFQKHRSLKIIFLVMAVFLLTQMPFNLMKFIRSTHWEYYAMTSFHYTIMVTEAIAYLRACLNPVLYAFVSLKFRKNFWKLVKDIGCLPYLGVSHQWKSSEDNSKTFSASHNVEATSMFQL
Data set [3] can be described thus: AUC (0 to infinity) in jugular pre-cannulated Harlan Sprague-Dawley rat at 2 mg/kg, iv. To be noted: plasma. On the set-up: time infinity, dose 2 mg/kg, route intravenous. Format: ADME, organism-based.
The target in data set [4] is C-X-C chemokine receptor type 4 (Homo sapiens, UniProt P61073).
C-X-C chemokine receptor type 4, sequence (P61073 whole entry): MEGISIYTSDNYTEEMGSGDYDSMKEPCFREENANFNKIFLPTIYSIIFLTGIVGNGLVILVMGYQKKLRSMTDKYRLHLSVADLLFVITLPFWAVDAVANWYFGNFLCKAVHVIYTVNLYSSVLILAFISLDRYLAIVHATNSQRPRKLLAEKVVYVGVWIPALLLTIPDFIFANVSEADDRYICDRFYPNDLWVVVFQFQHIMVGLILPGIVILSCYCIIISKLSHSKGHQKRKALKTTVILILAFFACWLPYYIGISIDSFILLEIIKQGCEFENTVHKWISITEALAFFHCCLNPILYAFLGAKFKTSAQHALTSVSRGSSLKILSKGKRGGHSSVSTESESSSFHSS
Data set [5] has as its target C-C chemokine receptor type 5 (Homo sapiens) (UniProt P51681). Put plainly: Inhibition of CCR5 (unknown origin) at 10 uM relative to control.
The target of data set [6] is T1, C-C chemokine receptor type 6 (Homo sapiens) (UniProt P51684).
T1 sequence (whole entry): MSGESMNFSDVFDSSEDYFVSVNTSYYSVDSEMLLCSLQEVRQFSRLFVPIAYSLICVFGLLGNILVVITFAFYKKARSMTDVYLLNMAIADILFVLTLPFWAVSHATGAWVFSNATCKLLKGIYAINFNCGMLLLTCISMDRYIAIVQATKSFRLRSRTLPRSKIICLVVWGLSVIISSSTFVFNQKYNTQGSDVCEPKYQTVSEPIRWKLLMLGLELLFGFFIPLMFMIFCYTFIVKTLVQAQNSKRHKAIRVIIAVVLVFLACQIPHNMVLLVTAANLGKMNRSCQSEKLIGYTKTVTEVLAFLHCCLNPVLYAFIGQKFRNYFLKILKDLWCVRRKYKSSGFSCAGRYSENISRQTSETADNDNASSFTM
Put plainly: Inhibition of CCR6 (unknown origin) at 10 uM relative to control.

Data set [7] has as its target T2, C-X-C chemokine receptor type 5 (Homo sapiens) (UniProt P32302).
T2 sequence (whole entry): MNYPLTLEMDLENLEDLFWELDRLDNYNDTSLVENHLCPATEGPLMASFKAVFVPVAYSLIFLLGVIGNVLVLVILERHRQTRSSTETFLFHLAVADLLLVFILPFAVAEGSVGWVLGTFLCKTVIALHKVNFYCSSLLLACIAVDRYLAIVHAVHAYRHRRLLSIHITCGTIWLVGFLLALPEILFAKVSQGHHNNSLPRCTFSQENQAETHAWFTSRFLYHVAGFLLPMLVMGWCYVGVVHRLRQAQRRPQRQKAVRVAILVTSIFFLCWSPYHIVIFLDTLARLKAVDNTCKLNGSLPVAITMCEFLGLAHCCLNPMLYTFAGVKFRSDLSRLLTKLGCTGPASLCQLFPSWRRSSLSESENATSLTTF
Put plainly: Inhibition of CXCR5 (unknown origin) at 10 uM relative to control.

In data set [8] the target is T3, C-C chemokine receptor type 7 (Homo sapiens) (UniProt P32248).
T3 sequence (whole entry): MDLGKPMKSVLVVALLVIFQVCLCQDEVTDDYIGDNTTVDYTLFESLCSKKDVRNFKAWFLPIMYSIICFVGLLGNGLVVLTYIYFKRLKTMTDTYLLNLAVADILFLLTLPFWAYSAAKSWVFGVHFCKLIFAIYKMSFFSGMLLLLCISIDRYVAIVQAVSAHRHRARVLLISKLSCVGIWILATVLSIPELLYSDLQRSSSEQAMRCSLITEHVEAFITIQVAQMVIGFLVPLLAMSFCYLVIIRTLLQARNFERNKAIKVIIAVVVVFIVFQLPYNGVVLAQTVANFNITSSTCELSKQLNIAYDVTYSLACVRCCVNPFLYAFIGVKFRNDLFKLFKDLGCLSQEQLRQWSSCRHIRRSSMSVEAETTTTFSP
Put plainly: Inhibition of CCR7 (unknown origin) at 10 uM relative to control.

The nature of data set [9]: Plasma concentration in Harlan C57BL/6 mouse at 5 mg/kg, sc after 1 hr by LC/MS/MS analysis. Format: ADME, organism-based. On the set-up: dose 5 mg/kg, route subcutaneous. In outline:
as §1

Data set [10] is described as follows: Plasma concentration in Harlan C57BL/6 mouse at 10 mg/kg, sc after 1 hr by LC/MS/MS analysis. Format: ADME, organism-based. More on the design: dose 10 mg/kg, route subcutaneous. The essentials:
as §1

Data set [11] in a line: Half life in rat liver microsomes at 1 uM incubated for 3 mins prior to NADPH addition by LC-MS/MS analysis. Format: ADME.
The target in data set [12] is T4, C-C chemokine receptor type 4 (Homo sapiens) (UniProt P51679).
T4 sequence (whole entry): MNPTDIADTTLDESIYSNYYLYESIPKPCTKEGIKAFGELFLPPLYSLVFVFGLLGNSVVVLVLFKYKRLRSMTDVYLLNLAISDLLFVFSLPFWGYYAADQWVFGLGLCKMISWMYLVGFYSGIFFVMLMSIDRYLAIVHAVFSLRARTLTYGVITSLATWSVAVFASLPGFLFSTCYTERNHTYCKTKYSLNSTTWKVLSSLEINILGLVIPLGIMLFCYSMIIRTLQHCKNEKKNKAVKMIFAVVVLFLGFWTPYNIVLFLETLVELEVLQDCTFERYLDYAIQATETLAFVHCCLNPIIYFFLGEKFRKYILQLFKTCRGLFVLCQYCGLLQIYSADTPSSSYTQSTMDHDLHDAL
Kind of data set: Inhibition of CCR4 (unknown origin) at 10 uM relative to control.

Data set [13] can be described thus: AUC (0 to infinity) in jugular pre-cannulated CRL Sprague-Dawley rat at 10 mg/kg, po. The format is ADME, organism-based. More on the design: dose 10 mg/kg, route oral, time infinity. The settings on record: plasma.
The nature of data set [14]: Half life in human liver microsomes at 1 uM incubated for 3 mins prior to NADPH addition by LC-MS/MS analysis. The format is ADME.
In data set [15] the target is T5, C-C chemokine receptor type 1 (Homo sapiens) (UniProt P32246).
T5 sequence (whole entry): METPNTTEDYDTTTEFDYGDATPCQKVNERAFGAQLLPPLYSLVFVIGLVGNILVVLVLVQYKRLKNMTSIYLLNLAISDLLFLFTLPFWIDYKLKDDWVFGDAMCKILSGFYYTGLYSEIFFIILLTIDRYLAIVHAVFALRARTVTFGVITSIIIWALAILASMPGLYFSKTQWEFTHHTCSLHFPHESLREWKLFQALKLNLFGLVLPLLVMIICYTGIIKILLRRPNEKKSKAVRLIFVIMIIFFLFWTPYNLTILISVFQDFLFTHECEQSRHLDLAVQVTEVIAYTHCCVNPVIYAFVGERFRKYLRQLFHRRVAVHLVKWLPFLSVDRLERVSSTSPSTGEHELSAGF
Put plainly: Inhibition of CCR1 (unknown origin) at 10 uM relative to control.

Data set [16] can be described thus: Half life in mouse liver microsomes at 1 uM incubated for 3 mins prior to NADPH addition by LC-MS/MS analysis. Format: ADME, Microsome.

We go through one compound from ChEMBL document CHEMBL3091329, “Discovery of tetrahydroisoquinoline-based CXCR4 antagonists” (ACS Med Chem Lett, 2013).

The source made the active and inactive calls. The calls are words filed in the database; no cut-off is given here.

C-C chemokine receptor type 5 (Homo sapiens), sequence (P51681 whole entry, looked up): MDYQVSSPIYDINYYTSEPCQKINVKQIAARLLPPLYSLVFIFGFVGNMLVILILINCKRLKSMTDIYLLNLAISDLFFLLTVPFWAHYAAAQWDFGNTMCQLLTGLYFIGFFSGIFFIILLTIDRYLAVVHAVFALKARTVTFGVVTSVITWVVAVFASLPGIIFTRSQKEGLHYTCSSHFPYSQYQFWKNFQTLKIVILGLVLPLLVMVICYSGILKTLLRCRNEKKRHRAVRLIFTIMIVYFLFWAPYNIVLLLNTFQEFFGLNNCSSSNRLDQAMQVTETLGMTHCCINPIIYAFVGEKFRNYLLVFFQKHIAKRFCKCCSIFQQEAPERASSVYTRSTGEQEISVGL

As usually defined, the inhibition is the relative decrease from the control value, in per cent. A higher inhibition goes with a response far below the control. By AUC(0-inf) is commonly meant total exposure, with the tail of the curve extrapolated. Read a low AUC(0-inf) as less exposure. For orientation: IC90 means the concentration at which the effect reaches the 90% level. One may read the half-life as the time in which the quantity being followed falls by half. Lower therefore signals fast loss. As for `NCCCCN(C[C@H]1Cc2ccccc2CN1)[C@H]1CCCc2cccnc21`, the CLH in the data set with Liver microsome came to 35 µL/min/mg. For the same compound, the CC50 in data set [1] came to 47 µM. In addition, the result in the data set on Mus musculus was inactive. Besides, the inhibition in [2], in [5], in data set [6], in data set [7], in data set [8] and in data set [12] was below 10% each time. In [15], this compound gave an inhibition below 10%. In addition, the values for the AUC(0-inf) in data set [3] and in data set [13] were 108 ng·h/mL and 328 ng·h/mL, respectively. This compound came in with an IC90 in [4] of 0.24 µM. The figures for the concentration at 1 h in [9] and in [10] were 725 ng/mL and 1020 ng/mL, respectively. Further, the half-life at 1 µM was 39 min in [11], above 60 min in [14] and 22 min in data set [16].
